Results on 19 compounds are retold here after ChEMBL document CHEMBL1938239, “Novel analgesic/anti-inflammatory agents: diarylpyrrole acetic esters endowed with nitric oxide releasing properties” (J Med Chem, 2011).

pIC50: −log10 of the molar value. The source made the active and inactive calls. The rule behind the calls is not given here.

The target in experiment [1] is T1, Prostaglandin G/H synthase 1 (Mus musculus, UniProt P22437).
T1 sequence (P22437 whole entry): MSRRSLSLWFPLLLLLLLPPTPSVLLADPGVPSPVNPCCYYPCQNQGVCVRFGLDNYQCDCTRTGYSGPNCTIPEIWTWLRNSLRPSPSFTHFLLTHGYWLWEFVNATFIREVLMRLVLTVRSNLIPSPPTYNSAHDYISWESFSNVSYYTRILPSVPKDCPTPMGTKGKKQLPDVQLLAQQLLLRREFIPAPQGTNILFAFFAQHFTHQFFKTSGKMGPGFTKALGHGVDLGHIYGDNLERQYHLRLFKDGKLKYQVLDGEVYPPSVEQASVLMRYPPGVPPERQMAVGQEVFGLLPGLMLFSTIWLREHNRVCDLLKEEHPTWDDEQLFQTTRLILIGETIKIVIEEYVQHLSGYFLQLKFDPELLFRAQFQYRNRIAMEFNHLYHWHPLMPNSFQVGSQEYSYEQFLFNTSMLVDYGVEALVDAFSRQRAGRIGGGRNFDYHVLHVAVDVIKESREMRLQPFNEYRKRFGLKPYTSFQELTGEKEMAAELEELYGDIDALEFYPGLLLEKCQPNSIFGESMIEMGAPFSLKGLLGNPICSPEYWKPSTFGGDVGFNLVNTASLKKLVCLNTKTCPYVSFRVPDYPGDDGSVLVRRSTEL
Put plainly: Inhibition of COX-1-mediated PGE2 production in arachidonic acid-stimulated mouse J774 cells incubated for 15 mins prior to arachidonic acid-challenge by radioimmunoassay. It counts as cell-based. An outline of the steps:
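J774 murine macrophages grown in DMEM with 10% FBS and allowed to adhere for 2 h at 37 °C. Cells were pretreated with compound at 10 μM for 15 min, then given 15 μM arachidonic acid for 30 min at 37 °C. Where inhibition exceeded 50%, 0.01–1 μM was also tested. Supernatant PGE2 was measured by RIA as % inhibition versus control, in triplicate wells over three experiments. IC50 came from a sigmoidal variable-slope fit.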

In the next experiment the test system is J774. Description: Selectivity ratio of IC50 for COX1 in mouse J774 cells to IC50 for COX2 in mouse J774 cells. The format is cell-based. The method in brief:
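Ratio of J774 IC50s, COX-1 over COX-2. For COX-1, cells were pretreated with compound for 15 min, then given 15 μM arachidonic acid for 30 min at 37 °C. For COX-2, cells received E. coli LPS 10 μg/mL for 24 h with compound at 0.01–10 μM. PGE2 was measured by RIA in triplicate wells over three experiments. IC50 came from a sigmoidal fit.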

Experiment [2] deals with T2, Prostaglandin G/H synthase 2 (Mus musculus, UniProt Q05769).
T2 sequence (Q05769 whole entry): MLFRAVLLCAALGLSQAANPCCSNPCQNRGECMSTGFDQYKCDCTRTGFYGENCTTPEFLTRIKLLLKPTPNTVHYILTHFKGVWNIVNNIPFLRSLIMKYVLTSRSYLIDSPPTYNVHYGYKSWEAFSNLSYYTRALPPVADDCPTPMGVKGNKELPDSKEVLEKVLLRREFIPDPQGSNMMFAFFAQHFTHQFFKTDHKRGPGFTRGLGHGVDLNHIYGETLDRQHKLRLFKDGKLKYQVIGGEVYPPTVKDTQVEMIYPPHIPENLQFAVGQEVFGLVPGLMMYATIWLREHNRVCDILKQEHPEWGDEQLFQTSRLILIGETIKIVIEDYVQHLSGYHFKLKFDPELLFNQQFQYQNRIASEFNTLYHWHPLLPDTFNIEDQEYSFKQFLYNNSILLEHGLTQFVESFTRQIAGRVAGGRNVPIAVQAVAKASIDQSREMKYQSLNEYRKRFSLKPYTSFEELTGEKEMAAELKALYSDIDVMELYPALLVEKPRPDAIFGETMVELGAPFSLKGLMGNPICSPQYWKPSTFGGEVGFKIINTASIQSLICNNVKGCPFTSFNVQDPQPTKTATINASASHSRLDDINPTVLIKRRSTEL
Description: Inhibition of COX-2-mediated PGE2 production in LPS-stimulated mouse J774 cells after 24 hrs by radioimmunoassay. It counts as cell-based.

The target of experiment [3] is T3, Prostaglandin G/H synthase 1 (Mus musculus) (UniProt P22437).
T3 sequence (whole entry): T1 sequence (P22437 whole entry)
Put plainly: Inhibition of COX-1-mediated PGE2 production in arachidonic acid-stimulated mouse J774 cells at 10 uM incubated for 15 mins prior to arachidonic acid-challenge by radioimmunoassay. It counts as cell-based. The method in brief: (§1)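 J774 murine macrophages grown in DMEM with 10% FBS and allowed to adhere for 2 h at 37 °C. Where inhibition exceeded 50%, 0.01–1 μM was also tested. Supernatant PGE2 was measured by RIA as % inhibition versus control, in triplicate wells over three experiments. IC50 came from a sigmoidal variable-slope fit.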

In experiment [4] the test system is Aorta. Description: Vasorelaxation activity against KCl-induced contraction in isolated Wistar rat thoracic endothelium-denulated aortic rings in the presence of guanylate cyclase inhibitor ODQ. It counts as functional, tissue-based. The method in brief:
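Thoracic aortic rings from male Wistar rats (250–350 g), endothelium removed by rubbing; rings relaxing ≥10% to ACh 10 μM on KCl 30 mM tone were discarded. ODQ 1 μM was incubated, then rings were contracted with KCl 30 mM and given 3-fold increasing concentrations of 1 nM–10 μM.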

Experiment [5] relates to Aorta. Put plainly: Vasorelaxation activity against KCl-induced contraction in isolated Wistar rat thoracic endothelium-denulated aortic rings. The format is functional, tissue-based. An outline of the steps:
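Endothelium-denuded thoracic aortic rings from male Wistar rats (250−350 g); denudation confirmed by <10% relaxation to 10 μM ACh. Rings precontracted with 30 mM KCl; compound added at 3-fold increasing concentrations, 1 nM to 10 μM. Isometric tension recorded. Emax given as % of KCl tone; pIC50 derived. Mean ± standard error of 6−10 experiments; repeated with 1 μM ODQ.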

The target of experiment [6] is T3, Prostaglandin G/H synthase 1 (Mus musculus). Put plainly: Inhibition of COX-1-mediated PGE2 production in arachidonic acid-stimulated mouse J774 cells at 1 uM incubated for 15 mins prior to arachidonic acid-challenge by radioimmunoassay. It counts as cell-based. The method in brief:
as §1

Experiment [7] has the same target. Description: Inhibition of COX-1-mediated PGE2 production in arachidonic acid-stimulated mouse J774 cells at 0.1 uM incubated for 15 mins prior to arachidonic acid-challenge by radioimmunoassay. It counts as cell-based. An outline of the steps: as §1
Experiment [8] addresses T4, Prostaglandin G/H synthase 2 (Mus musculus) (UniProt Q05769).
T4 sequence (whole entry): T2 sequence (Q05769 whole entry)
Put plainly: Inhibition of COX-2-mediated PGE2 production in LPS-stimulated mouse J774 cells at 0.001 uM after 24 hrs by radioimmunoassay. It counts as cell-based.

A word on the pIC50: it is the negative decadic logarithm of the IC50, by convention in mol/L. High values mean a small IC50, low ones a large IC50. As usually defined, the inhibition is the change of the read-out against control, counted positive when it falls. Read a high inhibition as a strong effect. `Cc1c(CC(=O)OCCO)cc(-c2ccc(S(C)(=O)=O)cc2)n1-c1ccc(F)cc1`: the negative logarithm of the IC50 (pIC50) in [1] is < 5.00; in [2], 7.41. Besides, in the experiment on J774, the Ratio IC50 was > 256. Further, in experiment [3], the inhibition came to 21%.

In the case of `CSc1ccc(-n2c(-c3ccc(S(C)(=O)=O)cc3)cc(CC(=O)OCCCO[N+](=O)[O-])c2C)cc1`, the negative-log IC50 (pIC50) (in experiment [1]; with Aorta [5]) was < 5.00 throughout. The Ratio IC50 in the experiment with J774 was > 370. Further, in the experiment with Aorta [4], the result was inactive. Further, the inhibition in experiment [3] was 0%.

For `CSc1ccc(-n2c(-c3ccc(S(C)(=O)=O)cc3)cc(CC(=O)OCCCO)c2C)cc1`, the negative-log IC50 (pIC50) in [1] was < 5.00. The Ratio IC50 in the experiment on J774 was > 38.5. In [3], the inhibition stood at 36%.

Broadly, the Emax is the greatest response seen or fitted, relative to the assay's reference. `Cc1c(CC(=O)OCCO[N+](=O)[O-])cc(-c2ccc(S(C)(=O)=O)cc2)n1-c1ccccc1`: the pIC50 is < 5.00 in experiment [1] and 5.76 in the experiment with Aorta [5]. Moreover, the Ratio IC50 with J774 is > 233. The result in the experiment on Aorta [4] was inactive. The maximal effect (Emax) in the experiment on Aorta [5] was found to be 65%. The inhibition in experiment [3] stood at 19%.

In the experiment on Aorta [5], `O=[N+]([O-])OCC(CO[N+](=O)[O-])O[N+](=O)[O-]` [NITROGLYCERIN] had a maximal response (Emax) of 73% and a negative logarithm of the IC50 (pIC50) of 6.90.

As to `COc1ccc(-n2c(-c3ccc(S(C)(=O)=O)cc3)cc(CC(=O)OCCO[N+](=O)[O-])c2C)cc1`, the negative logarithm of the IC50 (pIC50) is 5.19 in experiment [1] and 6.75 with Aorta [5]. Further, the Ratio IC50 in the experiment with J774 turned out to be 37.6. Besides, in the experiment with Aorta [4], the result was inactive. Besides, the inhibition in experiment [3] was 55%; in experiment [6] it was 30%; in [7] it was 12%.

For `CSc1ccc(-n2c(-c3ccc(S(C)(=O)=O)cc3)cc(CC(=O)O)c2C)cc1`, the pIC50 in experiment [1] is < 5.00; in experiment [2] it was 7.89. Further, the Ratio IC50 in the experiment with J774 is > 769. The same compound displayed an inhibition in experiment [3] of 45%.

With `Cc1c(CC(=O)OCCCO)cc(-c2ccc(S(C)(=O)=O)cc2)n1-c1ccc(F)cc1`, the results for the negative logarithm of the IC50 (pIC50) in experiment [1] and in experiment [2] were < 5.00 and 7.25, respectively. For the same compound, the Ratio IC50 in the experiment with J774 is > 179. Further, the inhibition in experiment [3] was found to be 0%.

For `Cc1c(CC(=O)O)cc(-c2ccc(S(C)(=O)=O)cc2)n1-c1ccccc1`, in experiment [1], the pIC50 is < 5.00. Besides, in the experiment on J774, the Ratio IC50 is > 10. The compound further showed an inhibition in experiment [3] of 0%.

For `CSc1ccc(-n2c(-c3ccc(S(C)(=O)=O)cc3)cc(CC(=O)OCCO)c2C)cc1`, the pIC50 in experiment [1] was 5.50. Moreover, the Ratio IC50 with J774 is 37.4. The inhibition amounted to 62% in experiment [3], 40% in experiment [6] and 11% in experiment [7].

In the case of `COc1ccc(-n2c(-c3ccc(S(C)(=O)=O)cc3)cc(CC(=O)OCCCO[N+](=O)[O-])c2C)cc1`, the pIC50 in experiment [1] was < 5.00; in experiment [2] it was 8.62; in the experiment with Aorta [5], < 5.00. Moreover, the Ratio IC50 with J774 was > 4170. Moreover, the inhibition turned out to be 39% in experiment [8] and 0% in experiment [6]. Moreover, the outcome with Aorta [4] was inactive.

On to `Cc1c(CC(=O)OCCO)cc(-c2ccc(S(C)(=O)=O)cc2)n1-c1ccccc1`, for which the pIC50 is < 5.00 in experiment [1] and 7.02 in experiment [2]. The Ratio IC50 in the experiment with J774 was > 104. The inhibition in [3] is 22%.

With `Cc1c(CC(=O)OCCCO[N+](=O)[O-])cc(-c2ccc(S(C)(=O)=O)cc2)n1-c1ccccc1`, the pIC50 was < 5.00 in experiment [1], 7.38 in experiment [2] and < 5.00 in the experiment with Aorta [5]. In the experiment on J774, the Ratio IC50 was > 238. For the same compound, the result in the experiment on Aorta [4] was inactive. The same compound displayed a maximum response (Emax) in the experiment with Aorta [5] of 44%. This compound also yielded an inhibition in experiment [3] of 27%.

As for `COc1ccc(-n2c(-c3ccc(S(C)(=O)=O)cc3)cc(CC(=O)OCCCO)c2C)cc1`, the negative logarithm of the IC50 (pIC50) in experiment [1] is < 5.00. For the same compound, the Ratio IC50 with J774 was > 14.3. Besides, the inhibition in experiment [3] came out at 27%.

On to `Cc1c(CC(=O)O)cc(-c2ccc(S(C)(=O)=O)cc2)n1-c1ccc(F)cc1`, for which the negative logarithm of the IC50 (pIC50) was < 5.00 in experiment [1] and 6.30 in experiment [2]. The Ratio IC50 in the experiment on J774 was > 20.

For the compound `Cc1c(CC(=O)OCCCO[N+](=O)[O-])cc(-c2ccc(S(C)(=O)=O)cc2)n1-c1ccc(F)cc1`, the pIC50 in [1] was < 5.00; in [2] it was 7.43; with Aorta [5], < 5.00. Moreover, the Ratio IC50 in the experiment on J774 was > 269. Besides, the outcome in the experiment on Aorta [4] was inactive. Moreover, the Emax with Aorta [5] is 41%. The inhibition in experiment [3] was found to be 28%.

With `Cc1c(CC(=O)OCCO[N+](=O)[O-])cc(-c2ccc(S(C)(=O)=O)cc2)n1-c1ccc(F)cc1`, the pIC50 in experiment [1] was < 5.00; in experiment [2], 7.54; in the experiment on Aorta [5], 5.47. Further, in the experiment with J774, the Ratio IC50 is > 345. In the experiment with Aorta [4], the result was inactive. In experiment [3], this compound displayed an inhibition of 0%.

Turning to `CSc1ccc(-n2c(-c3ccc(S(C)(=O)=O)cc3)cc(CC(=O)OCCO[N+](=O)[O-])c2C)cc1`, the pIC50 was < 5.00 in experiment [1], 7.77 in experiment [2] and 6.34 in the experiment with Aorta [5]. In addition, in the experiment on J774, the Ratio IC50 is > 588. In addition, in the experiment on Aorta [4], the result was inactive. This compound also displayed a maximal response (Emax) with Aorta [5] of 65%. The compound further had an inhibition in experiment [3] of 0%.

As for `COc1ccc(-n2c(-c3ccc(S(C)(=O)=O)cc3)cc(CC(=O)OCCO)c2C)cc1`, in experiment [1], the negative logarithm of the IC50 (pIC50) was < 5.00. Also, the Ratio IC50 with J774 is > 9.1. In experiment [3], this compound had an inhibition of 5%.
